Residues, ends and D or L forms follow the SMILES beside them. *: point of attachment. Succinyl(O17-estradiol) = C[C@]12CC[C@@H]3c4ccc(O)cc4CC[C@H]3[C@@H]1CC[C@@H]2OC(=O)CCC(=O)*; Acetyl(estradiol-3-yloxy) = C[C@]12CC[C@@H]3c4ccc(OCC(=O)*)cc4CC[C@H]3[C@@H]1CC[C@@H]2O
How the values were obtained:
Mus musculus [1] = assay: Antiosteoporosis activity in ovariectomized ICR mouse assessed as calcium level in serum at 110.3 nmol/kg, po treated for 4 weeks measured after 1 day of last treatment by o-methyl-phenolphthalein method; type: functional
Method in brief: (§1)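 Ovariectomized female mice dosed orally with 110.3 nmol/kg in 0.5% carboxymethylcellulose once daily for 4 weeks, starting day 5 after surgery. Blood taken from the orbit the day after the last dose, stood 30 min, centrifuged 3000g for 20 min, serum stored at −20 °C. Calcium read by o-methylphenolphthalein complexone; phosphorus by molybdenum blue.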

Mus musculus [2] = assay: Antiosteoporosis activity in ovariectomized ICR mouse assessed as phosphorous level in serum at 110.3 nmol/kg, po treated for 4 weeks measured after 1 day of last treatment by molybdenum blue method; type: functional; method in brief: as §1
Mus musculus [3] = assay: Antiosteoporosis activity in ovariectomized ICR mouse assessed as weight of dry femur at 110.3 nmol/kg, po treated for 4 weeks measured after 1 day of last treatment; type: functional
Method in brief: (§2)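 Left femur taken the day after the last dose, cleaned of muscle, length measured, defatted in chloroform–methanol (2:1, 2×3 h), dried 120 °C 6 h and weighed, ashed 800 °C 8 h and weighed. Mineral content = ash/dry weight; femur ash dissolved in 6 N HCl, diluted, calcium by o-methylphenolphthalein complexone. n = 12.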

Mus musculus [4] = assay: Antiosteoporosis activity in ovariectomized ICR mouse assessed as weight of femur ash at 110.3 nmol/kg, po treated for 4 weeks measured after 1 day of last treatment; type: functional
Method in brief: as §2, with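 “Female mice, ovariectomized (sham: laparotomy only); from day 5 post-surgery dosed orally once daily with 110.3 nmol/kg in 0.2 ml 0.5% carboxymethylcellulose for 4 weeks (vehicle to OVX/sham). Left” for “Left”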

Mus musculus [5] = assay: Antiosteoporosis activity in ovariectomized ICR mouse assessed as length of femur at 110.3 nmol/kg, po treated for 4 weeks measured after 1 day of last treatment; type: functional
Method in brief: as §2, with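 “Female mice, ovariectomized (sham: laparotomy only); from day 5 post-surgery dosed orally once daily with 110.3 nmol/kg in 0.2 ml 0.5% carboxymethylcellulose for 4 weeks (vehicle to OVX/sham). Left” for “Left”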

Mus musculus [6] = assay: Antiosteoporosis activity in ovariectomized ICR mouse assessed as calcium content in femur at 110.3 nmol/kg, po treated for 4 weeks measured after 1 day of last treatment by o-methyl-phenolphthalein; type: functional
Method in brief: as §2, with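 “Female mice, ovariectomized (sham: laparotomy only); from day 5 post-surgery dosed orally once daily with 110.3 nmol/kg in 0.2 ml 0.5% carboxymethylcellulose for 4 weeks (vehicle to OVX/sham). Left” for “Left”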

Mus musculus [7] = assay: Antiosteoporosis activity in ovariectomized ICR mouse assessed as phosphorous content in femur at 110.3 nmol/kg, po treated for 4 weeks measured after 1 day of last treatment by molybdenum blue method; type: functional
Mus musculus [8] = assay: Antiosteoporosis activity in ovariectomized ICR mouse assessed as mineral content in femur at 110.3 nmol/kg, po treated for 4 weeks measured after 1 day of last treatment; type: functional
Method in brief: as §2, with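 “Female mice, ovariectomized (sham: laparotomy only); from day 5 post-surgery dosed orally once daily with 110.3 nmol/kg in 0.2 ml 0.5% carboxymethylcellulose for 4 weeks (vehicle to OVX/sham). Left” for “Left”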

Mus musculus [9] = assay: Toxicity in ovariectomized ICR mouse assessed as spleen weight at 110.3 nmol/kg, po treated for 4 weeks measured after 1 day of last treatment; type: organism-based; settings: in vivo, 24 h
Method in brief: (§3)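 OVX mice dosed orally once daily with 110.3 nmol/kg in 0.5% carboxymethylcellulose for 4 weeks. The day after the last dose, mice were anesthetized with pentobarbital (40.0 mg/kg ip) and killed; uteri, lungs, livers and spleens were removed and weighed directly and their morphology noted.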

Mus musculus [10] = assay: Toxicity in ovariectomized ICR mouse assessed as lung weight at 110.3 nmol/kg, po treated for 4 weeks measured after 1 day of last treatment; type: organism-based; settings: in vivo, 24 h; method in brief: as §3
Mus musculus [11] = assay: Toxicity in ovariectomized ICR mouse assessed as kidney weight at 110.3 nmol/kg, po treated for 4 weeks measured after 1 day of last treatment; type: organism-based; settings: in vivo, 24 h
Mus musculus [12] = assay: Toxicity in ovariectomized ICR mouse assessed as liver weight at 110.3 nmol/kg, po treated for 4 weeks measured after 1 day of last treatment; type: organism-based; settings: in vivo, 24 h; method in brief: as §3
Mus musculus [13] = assay: Toxicity in ovariectomized ICR mouse assessed as effect on tail bleeding time at 110.3 nmol/kg, po treated for 4 weeks measured after 30 mins of last treatment; type: organism-based; settings: in vivo, 0.5 h
Method in brief: (§4)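 OVX mice received 110.3 nmol/kg orally in 0.5% carboxymethylcellulose daily for 4 weeks. At 30 and 90 min after the last dose, a 2 mm tail cut was made with the mouse in a tube holder; blood was blotted every 30 s until bleeding stopped, and the time was recorded as bleeding time.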

Mus musculus [14] = assay: Toxicity in ovariectomized ICR mouse assessed as effect on tail bleeding time at 110.3 nmol/kg, po treated for 4 weeks measured after 90 mins of last treatment; type: organism-based; settings: in vivo, 1.5 h; method in brief: as §4
Mus musculus [15] = assay: Toxicity in ovariectomized ICR mouse assessed as effect on uterine weight at 110.3 nmol/kg, po treated for 4 weeks measured after 1 day of last treatment; type: organism-based; settings: in vivo, 24 h; method in brief: as §3

Row | Compound | Activity (Mus musculus [1]) [mM] | Activity (Mus musculus [2]) [mM] | Activity (Mus musculus [3]) [mg] | Activity (Mus musculus [4]) [mg] | Activity (Mus musculus [5]) [cm] | Activity (Mus musculus [6]) [%] | Activity (Mus musculus [7]) [%] | Activity (Mus musculus [8]) [%] | Activity (Mus musculus [9]) [g] | Activity (Mus musculus [10]) [g] | Activity (Mus musculus [11]) [g] | Activity (Mus musculus [12]) [g] | Time (Mus musculus [13]) [s] | Time (Mus musculus [14]) [s] | Activity (Mus musculus [15]) [g]
1 | C[C@]12CC[C@@H]3c4ccc(OCC(=O)N[C@@H](CCCNC(=N)N)C(=O)NCC(=O)N[C@@H](CC(=O)O)C(=O)N[C@@H](Cc5ccccc5)C(=O)O)cc4CC[C@H]3[C@@H]1CC[C@@H]2O ({Acetyl(estradiol-3-yloxy)}-RGDF-OH) | 3.24 | 3.19 | 53.87 | 33.56 | 1.669 | 57.42 | 20.09 | 0.596 | 0.177 | 0.112 | 0.159 | 1.336 | 557 | 560 | 0.067
2 | C[C@]12CC[C@@H]3c4ccc(OCC(=O)N[C@@H](CCCNC(=N)N)C(=O)NCC(=O)N[C@@H](CC(=O)O)C(=O)N[C@@H](Cc5ccccc5)C(=O)N[C@@H](CCCNC(=N)N)C(=O)NCC(=O)N[C@@H](CC(=O)O)C(=O)N[C@@H](Cc5ccccc5)C(=O)O)cc4CC[C@H]3[C@@H]1CC[C@@H]2O ({Acetyl(estradiol-3-yloxy)}-RGDFRGDF-OH) | 3.05 | 3.01 | 56.96 | 36.74 | 1.641 | 63.92 | 21.33 | 0.623 | 0.131 | 0.119 | 0.169 | 1.439 | 592 | 585 | 0.061
3 | C[C@]12CC[C@@H]3c4ccc(OCC(=O)N[C@@H](CCCNC(=N)N)C(=O)NCC(=O)N[C@@H](CC(=O)O)C(=O)N[C@@H](CO)C(=O)O)cc4CC[C@H]3[C@@H]1CC[C@@H]2O ({Acetyl(estradiol-3-yloxy)}-RGDS-OH) | 3.23 | 2.98 | 53.89 | 34.08 | 1.646 | 58.76 | 20.24 | 0.605 | 0.142 | 0.128 | 0.193 | 1.492 | 582 | 577 | 0.064
4 | C[C@]12CC[C@@H]3c4ccc(OCC(=O)N[C@@H](CCCNC(=N)N)C(=O)NCC(=O)N[C@@H](CC(=O)O)C(=O)N[C@@H](CO)C(=O)N[C@@H](CCCNC(=N)N)C(=O)NCC(=O)N[C@@H](CC(=O)O)C(=O)N[C@@H](CO)C(=O)O)cc4CC[C@H]3[C@@H]1CC[C@@H]2O ({Acetyl(estradiol-3-yloxy)}-RGDSRGDS-OH) | 3.01 | 2.91 | 56.6 | 36.42 | 1.657 | 63.12 | 21.56 | 0.626 | 0.133 | 0.11 | 0.17 | 1.448 | 564 | 559 | 0.062
5 | CC(C)[C@H](NC(=O)[C@H](CC(=O)O)NC(=O)CNC(=O)[C@H](CCCNC(=N)N)NC(=O)COc1ccc2c(c1)CC[C@@H]1[C@@H]2CC[C@]2(C)[C@@H](O)CC[C@@H]12)C(=O)O ({Acetyl(estradiol-3-yloxy)}-RGDV-OH) | 3.22 | 2.99 | 53.97 | 33.99 | 1.67 | 57.84 | 20.24 | 0.611 | 0.133 | 0.109 | 0.167 | 1.4 | 569 | 577 | 0.064
6 | C[C@]12CC[C@@H]3c4ccc(O)cc4CC[C@H]3[C@@H]1CC[C@@H]2OC(=O)CCC(=O)N[C@@H](CCCNC(=N)N)C(=O)NCC(=O)N[C@@H](CC(=O)O)C(=O)N[C@@H](Cc1ccccc1)C(=O)O ({Succinyl(O17-estradiol)}-RGDF-OH) | 3.21 | 3.01 | 54 | 33.87 | 1.64 | 59.36 | 20.56 | 0.605 | 0.135 | 0.109 | 0.16 | 1.266 | 576 | 568 | 0.06
7 | C[C@]12CC[C@@H]3c4ccc(O)cc4CC[C@H]3[C@@H]1CC[C@@H]2OC(=O)CCC(=O)N[C@@H](CCCNC(=N)N)C(=O)NCC(=O)N[C@@H](CC(=O)O)C(=O)N[C@@H](CO)C(=O)O ({Succinyl(O17-estradiol)}-RGDS-OH) | 3.18 | 3.01 | 53.78 | 34.17 | 1.659 | 59.34 | 20.37 | 0.604 | 0.15 | 0.12 | 0.182 | 1.537 | 575 | 561 | 0.063
8 | C[C@]12CC[C@@H]3c4ccc(O)cc4CC[C@H]3[C@@H]1CC[C@@H]2OC(=O)CCC(=O)N[C@@H](CCCNC(=N)N)C(=O)NCC(=O)N[C@@H](CC(=O)O)C(=O)N[C@@H](CO)C(=O)N[C@@H](CCCNC(=N)N)C(=O)NCC(=O)N[C@@H](CC(=O)O)C(=O)N[C@@H](CO)C(=O)O ({Succinyl(O17-estradiol)}-RGDSRGDS-OH) | 3 | 2.6 | 56.41 | 36.48 | 1.665 | 65.16 | 21.4 | 0.625 | 0.149 | 0.116 | 0.174 | 1.479 | 562 | 556 | 0.065
9 | CC(C)[C@H](NC(=O)[C@H](CC(=O)O)NC(=O)CNC(=O)[C@H](CCCNC(=N)N)NC(=O)CCC(=O)O[C@H]1CC[C@H]2[C@@H]3CCc4cc(O)ccc4[C@H]3CC[C@]12C)C(=O)O ({Succinyl(O17-estradiol)}-RGDV-OH) | 3.26 | 3.04 | 54.01 | 33.7 | 1.672 | 57.49 | 20.14 | 0.612 | 0.149 | 0.125 | 0.178 | 1.55 | 551 | 560 | 0.064
10 | C[C@]12CC[C@@H]3c4ccc(O)cc4CC[C@H]3[C@@H]1CC[C@@H]2O [ESTRADIOL] | 3.24 | 3.01 |  | 32.22 | 1.642 | 57.28 | 19.81 | 0.608 | 0.144 | 0.12 | 0.173 | 1.552 | 417 | 441 | 0.108

From ChEMBL document CHEMBL1137729, “Synthesis, evaluation and 3D QSAR analysis of novel estradiol-RGD octapeptide conjugates with oral anti-osteoporosis activity” (Eur J Med Chem, 2009)
